Assay results of several laboratories.
Effect on: cell growth or viability

| SMILES | cell line | technique | time | quantity | value |
| --- | --- | --- | --- | --- | --- |
| COc1cc(Nc2nccc(-c3cnn4nc(OC)ccc34)n2)cc(C(F)(F)F)c1 | U2OS | ATP luminescence | – | IC50 | 390 nM |
| COc1ccc(-c2ccc(-c3ccc(C(=N)N)nc3)s2)cc1Cl | UACC-62 | SRB | – | GI50 | 1760 nM |
| Cn1nnc2c(C(N)=O)ncn2c1=O | Hs746T | – | – | EC50 | > 1000 µM |
| COc1cc(C(=O)Nc2cc(OC)c3ccccc3n2)nc(C(=O)Nc2cc(OC)c3ccccc3n2)c1 | U2OS | ATP luminescence | 72 h | IC50 | > 40000 nM |
| CCCCCCCCCCCCNC(=S)NCCCC[C@H](NS(C)(=O)=O)C(=O)N[C@H](C)C(=O)N[C@@H](CCCNC(=N)N)C(=O)N1CCOCC1 | HeLa | MTT | 72 h | EC50 | 89.8 to 126 µM |
| COc1cc(-c2ccc(-c3ccc(C(=N)N)nc3)s2)cc(OC)c1OC | Hs-578T | SRB | – | GI50 | 2590 nM |
| CC(C)[C@H](N)C(=O)N1CCC[C@H]1B(O)O | SKM-1 | ATP luminescence | 48 h | IC50 | 44 nM |
| CCCCCCCCCCCCNC(=O)NCCCC[C@H](NS(C)(=O)=O)C(=O)N[C@H](C)C(=O)N[C@@H](CCCNC(=N)N)C(N)=O | HeLa | MTT | 72 h | EC50 | 23.1 to 41.4 µM |
| O=C(Nc1cc(OCCN2CCCC2)c2ccccc2n1)c1cc(OCc2ccc(F)cc2)cc(C(=O)Nc2cc(OCCN3CCCC3)c3ccccc3n2)n1 | U2OS | ATP luminescence | 72 h | IC50 | 5800 nM |
| C=CC(=O)N1CCC[C@@H](n2nc(-c3ccc(Oc4ccccc4)cc3)c3c(N)ncnc32)C1 | NB-4 | ATP luminescence | 72 h | GI50 | 7500 nM |
| N=C(CCl)NCCC[C@H](NC(=O)c1ccccc1)C(N)=O | U2OS | XTT | 72 h | EC50 | > 200 µM |
| COc1cc(-c2ncn(/C=C\C(=O)OC(C)C)n2)cc(C(F)(F)F)c1 | SKM-1 | – | 72 h | IC50 | 80 nM |
